Screening results (PubChem BioAssay)
FAK blocker – blocks human focal adhesion kinase activity | biochemical FAK kinase activity assay | inhibition, %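 (tested at 7 µM)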 | 97,000 compounds, 0.84% hits | Q05397; in the data active means inhibition above about 19%
PLK1 kinase inh – inhibitors of human PLK1 kinase | P53350 | recombinant PLK1 kinase, TR-FRET peptide phosphorylation | inhibition, % at 10 µM | 97,000 compounds, 0.53% hits | AID 619;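 active means inhibition of 50% or more in the single-concentration screen; inactive means inhibition below 50%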
Pyk2 oligo antag – antagonists of human Pyk2 oligomerization. Q14289. Q293 cells, Pyk2 FERM NanoBiT luminescence; hits give low values. z-score (the deposit names both 25 µM and 10 µM). 99,000 compounds, 0.83% hits. AID 1347419;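 active means Z-score of -3 or lower, scaled per plate to the spread of control and sample wells; inactive means z-score above -3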;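 further: negative z-score means lost luminescence so less FERM oligomerization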
HIV Rev-RRE inh – inhibitors of HIV-1 Rev-RRE RNA interaction | 97,000 compounds, 0.79% hits | AID 704 | inhibition, % at 8 µM | P05866 | Rev peptide-RRE RNA binding, FRET;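 active means inhibition above the screen-wide mean plus 3 SD, cut at about 35% in these data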
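Material: labelled RRE RNA duplex and labelled Rev peptide / Buffer or medium: HEPES pH 7.5 salt buffer with EDTA / Compound dosing: single point, 8 µM final nominal compound concentration / Benchmarks: DMSO low control, neomycin B high control / Timing: 5 min preincubation and 15 min binding, 25 °C / Technique: FRET fluorescence readout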
PLK1 PBD inh – inhibitors of human Plk1 polo box domain binding; P53350; Plk1 PBD phosphopeptide binding, fluorescence polarization; inhibition, %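 (tested at about 20 µM)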; 97,000 compounds, 0.13% hits; AID 693; in the data active means inhibition above about 34%, passing the limit was not always enough
Cav32 inh – inhibitors of human Cav3.2 T-type calcium channel; Cav3.2-expressing cells, Fluo-4 calcium fluorescence FDSS; hits give low values; 100,000 compounds, 4% hits; O95180; B-score at 10 µM; AID 449739;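 active means single-dose well whose peak fluorescence ratio is a statistical outlier from its plate by either plate-standardised score or position-corrected B-score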
Target sequence (O95180 whole entry, looked up): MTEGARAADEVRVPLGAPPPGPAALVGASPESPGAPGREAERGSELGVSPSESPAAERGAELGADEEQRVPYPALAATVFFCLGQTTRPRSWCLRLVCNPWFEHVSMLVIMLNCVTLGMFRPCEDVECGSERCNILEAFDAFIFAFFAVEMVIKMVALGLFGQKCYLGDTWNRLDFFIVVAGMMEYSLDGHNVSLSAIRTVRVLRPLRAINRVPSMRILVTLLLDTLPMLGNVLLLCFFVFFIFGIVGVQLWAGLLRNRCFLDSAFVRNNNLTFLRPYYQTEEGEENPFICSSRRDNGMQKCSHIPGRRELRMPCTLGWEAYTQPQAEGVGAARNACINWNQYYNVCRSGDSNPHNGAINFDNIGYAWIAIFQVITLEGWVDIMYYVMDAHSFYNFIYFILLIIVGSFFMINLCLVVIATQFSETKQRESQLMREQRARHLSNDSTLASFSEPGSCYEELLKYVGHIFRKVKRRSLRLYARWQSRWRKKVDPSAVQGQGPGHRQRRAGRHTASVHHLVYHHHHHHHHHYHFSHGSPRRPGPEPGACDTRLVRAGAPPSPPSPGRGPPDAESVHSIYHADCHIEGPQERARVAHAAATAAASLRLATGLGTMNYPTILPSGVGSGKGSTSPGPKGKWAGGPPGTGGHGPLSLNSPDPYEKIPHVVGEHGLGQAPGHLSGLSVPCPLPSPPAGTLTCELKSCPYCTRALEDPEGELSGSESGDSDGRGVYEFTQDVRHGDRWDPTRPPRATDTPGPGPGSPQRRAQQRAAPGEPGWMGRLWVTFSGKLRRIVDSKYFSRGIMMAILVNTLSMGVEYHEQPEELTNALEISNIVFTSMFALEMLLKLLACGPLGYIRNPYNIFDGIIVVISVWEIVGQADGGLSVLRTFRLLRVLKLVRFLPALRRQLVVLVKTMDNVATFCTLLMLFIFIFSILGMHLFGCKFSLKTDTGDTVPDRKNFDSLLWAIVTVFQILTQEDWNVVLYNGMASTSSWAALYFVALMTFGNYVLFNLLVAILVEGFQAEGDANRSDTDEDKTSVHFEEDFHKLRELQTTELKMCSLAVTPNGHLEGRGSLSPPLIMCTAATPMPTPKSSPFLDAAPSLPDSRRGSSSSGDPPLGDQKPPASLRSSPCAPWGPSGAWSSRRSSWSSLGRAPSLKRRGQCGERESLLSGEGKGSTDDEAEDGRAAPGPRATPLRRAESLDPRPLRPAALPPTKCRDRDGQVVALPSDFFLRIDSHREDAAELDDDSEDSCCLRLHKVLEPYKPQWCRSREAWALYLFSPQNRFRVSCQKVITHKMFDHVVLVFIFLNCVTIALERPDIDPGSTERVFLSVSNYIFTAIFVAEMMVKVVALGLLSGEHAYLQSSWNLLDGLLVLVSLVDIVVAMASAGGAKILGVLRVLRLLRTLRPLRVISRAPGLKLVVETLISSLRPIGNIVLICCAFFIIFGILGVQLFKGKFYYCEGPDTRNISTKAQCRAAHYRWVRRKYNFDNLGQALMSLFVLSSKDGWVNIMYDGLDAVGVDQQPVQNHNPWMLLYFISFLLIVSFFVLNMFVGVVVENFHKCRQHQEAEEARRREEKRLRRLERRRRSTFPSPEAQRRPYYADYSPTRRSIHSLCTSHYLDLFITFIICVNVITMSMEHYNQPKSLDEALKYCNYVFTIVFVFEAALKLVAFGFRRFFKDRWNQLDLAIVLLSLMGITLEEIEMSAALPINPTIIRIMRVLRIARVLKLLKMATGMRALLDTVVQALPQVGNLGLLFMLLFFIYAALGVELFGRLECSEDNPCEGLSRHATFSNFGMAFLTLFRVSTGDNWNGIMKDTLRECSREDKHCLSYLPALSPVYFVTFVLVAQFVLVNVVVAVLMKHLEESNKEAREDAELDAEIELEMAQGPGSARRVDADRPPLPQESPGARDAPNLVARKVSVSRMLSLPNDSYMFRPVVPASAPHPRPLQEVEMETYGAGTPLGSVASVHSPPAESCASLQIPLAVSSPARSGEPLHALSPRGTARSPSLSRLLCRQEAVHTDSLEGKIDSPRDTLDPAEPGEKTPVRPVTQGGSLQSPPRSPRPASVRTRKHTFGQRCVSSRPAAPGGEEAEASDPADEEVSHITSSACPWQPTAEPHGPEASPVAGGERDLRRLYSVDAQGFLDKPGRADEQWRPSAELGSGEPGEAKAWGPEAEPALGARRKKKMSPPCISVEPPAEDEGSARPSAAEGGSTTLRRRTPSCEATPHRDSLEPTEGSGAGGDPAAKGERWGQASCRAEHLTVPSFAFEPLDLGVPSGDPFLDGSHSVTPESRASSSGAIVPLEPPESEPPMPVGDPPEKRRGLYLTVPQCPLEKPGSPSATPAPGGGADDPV
Large screens that a line does not name were inactive; [ ] = remark or other dose. Most compounds without a hit are left out; they make up all but 5.8% or so of the library.

O=C(Cn1cnc2c(nnn2Cc2ccc(Cl)cc2)c1=O)N1CCN(c2ccccc2)CC1	Cav32 inh -4.42 (no result: FAK blocker, PLK1 kinase inh, Pyk2 oligo antag, HIV Rev-RRE inh, PLK1 PBD inh)
CCOc1ccc(C2=Nn3c(nnc3-c3ccccc3OC)SC2)cc1	Cav32 inh -5.3
COc1cc(/C=c2\s/c(=C(/C#N)C(=O)N3CCCC3)n(-c3ccccc3)c2=O)ccc1O	Pyk2 oligo antag -3, HIV Rev-RRE inh 46
Cc1ccc(C2C(C(=O)c3ccco3)=C(O)C(=O)N2c2nnc(C)s2)cc1 (stereo unspecified)	HIV Rev-RRE inh 48
CC(Oc1ccc(Cl)cc1Cl)C(=O)Nc1ccc2oc(-c3ccncc3)nc2c1 (stereo unspecified)	Pyk2 oligo antag -3.2
N#CCCN1CCn2c1nc1ccccc12	none
COc1ccc(Cc2nc(C(=O)Nc3ccc(OC)cc3)cs2)cc1	none
O=C(NC1CCCCC1)N1CCSC1=Nc1ccccc1	Cav32 inh -4
CC1(c2ccc(Cl)c(Cl)c2)NC(=S)N2C1NC(=S)N2c1ccccc1 (stereo unspecified)	Cav32 inh -5.4
CCOc1ccc(-c2nc(CSCC(=O)NC3CCCc4ccccc43)c(C)o2)cc1 (stereo unspecified)	Cav32 inh -6.3
CCN(CCCNC(=O)CCn1c(=O)[nH]c2ccccc2c1=O)c1ccccc1	none
N#CCCCSc1nnc(-c2ccccn2)o1	none (no result: Cav32 inh)
Cc1cc(C)nc(N/N=C/c2ccccc2OCc2ccc([N+](=O)[O-])cc2)n1	none (no result: FAK blocker, PLK1 kinase inh, HIV Rev-RRE inh, PLK1 PBD inh, Cav32 inh)
CCc1ccc(C(=O)COC(=O)C(Cc2ccccc2)NC(=O)C2CCC(C)CC2)cc1 (stereo unspecified)	none
Cn1cccc1Cc1nnc(SCC(=O)N2CCc3ccccc32)n1CCc1ccccc1	Cav32 inh -8.7 (no result: FAK blocker, PLK1 kinase inh, Pyk2 oligo antag, HIV Rev-RRE inh, PLK1 PBD inh)
OCCCc1nc2n(n1)C(c1cccs1)C=C(c1ccc(Br)cc1)N2 (stereo unspecified)	HIV Rev-RRE inh 135[fluorescence artefact?], Cav32 inh -7.9 (no result: Pyk2 oligo antag)
Cc1sc(NC(=O)C2CCCCC2C(=O)O)c(C(N)=O)c1C (stereo unspecified)	Cav32 inh -4.2
CCOC(=O)Cn1c(C(=O)OCC)cc2sccc21	none (no result: FAK blocker, PLK1 kinase inh, HIV Rev-RRE inh, PLK1 PBD inh)
CCn1cc(C(=O)NCCCN2CCC(C)CC2)c(=O)c2cc(S(=O)(=O)N3CCCC3)ccc21	none (no result: FAK blocker, PLK1 kinase inh, HIV Rev-RRE inh, PLK1 PBD inh)
O=C(Cn1cnc2c(nnn2Cc2ccccc2)c1=O)N1CCN(c2ccccc2)CC1	none (no result: FAK blocker, PLK1 kinase inh, Pyk2 oligo antag, HIV Rev-RRE inh, PLK1 PBD inh)
CCOc1cc2c3c(c1)C1(OCCO1)C(=O)N3C(C)(C)CC2C (stereo unspecified)	none
CCOC(=O)Cn1c(=NC(=O)CSC(C)=O)sc2cc(F)ccc21	Cav32 inh -7.5 (no result: Pyk2 oligo antag)
CCn1c(SCc2ccc(C)cc2)nnc1C1CCN(S(=O)(=O)c2ccc(OC)cc2)CC1	Cav32 inh -4.77
Cc1ccc(C(=O)n2cnnc2N)cc1	none
Cn1c(N)c(C(=O)COC(=O)C2(c3cccc(F)c3)CCCC2)c(=O)n(C)c1=O	none
O=C(O)CCN1C(=O)c2ccccc2C1=O	none
O=C(c1ccc(N2CCCCC2)c([N+](=O)[O-])c1)N(Cc1ccccc1)c1ccccn1	Cav32 inh -4.5
COC(=O)C1=C(C)N(C)C(C)=C(C(=O)OC)C1c1ccc(Cl)cc1	none
CC(NC(=O)c1cccc(Cn2cc([N+](=O)[O-])cn2)c1)c1ccc(C(C)(C)C)cc1 (stereo unspecified)	Cav32 inh -4.3
C#C[C@]1(O)CC[C@H]2[C@@H]3CCC4=Cc5oncc5C[C@]4(C)[C@H]3CC[C@@]21C	Cav32 inh -4.5 (no result: FAK blocker, PLK1 kinase inh, Pyk2 oligo antag, HIV Rev-RRE inh, PLK1 PBD inh)
O=C(CSc1nnc(Cc2ccccc2)n1Cc1ccco1)NC12CC3CC(CC(C3)C1)C2	Cav32 inh -3.2
N#Cc1c(C(F)(F)F)cc(-c2cccc(Cl)c2)[nH]c1=O	Cav32 inh -2.7
CCOc1cc2c3c(c1)C1(Nc4ccccc4S1)C(=O)N3C(C)(C)CC2C (stereo unspecified)	Cav32 inh -4.2
CCCCCCNc1nc(NCc2ccco2)nc(OCC)n1	Cav32 inh -7.2
Cn1c(=NC(=O)CN2C(=O)C3CC=CCC3C2=O)sc2ccccc21 (stereo unspecified)	none
O=C(c1ccc(Br)cc1)c1cc([N+](=O)[O-])ccc1N1CCCCC1	Cav32 inh -3.6
CCc1ccc(NC(=O)CSc2nnc(SCC(=O)Nc3ccc(CC)cc3)n2N)cc1	none
O=C(c1c(F)cccc1F)N1CCN(c2cccc(C(F)(F)F)c2)CC1	none (no result: FAK blocker, PLK1 kinase inh, HIV Rev-RRE inh, PLK1 PBD inh)
COc1ccc(OC)c(C(=O)CSc2nccc(-c3ccc(Br)cc3)n2)c1	none
CCC(NC(=O)c1cccc(Cn2cc([N+](=O)[O-])cn2)c1)c1ccc(C(C)C)cc1 (stereo unspecified)	Cav32 inh -4.3
C=CCNC(=O)C(C(=O)OCC)C1CCCCC1 (stereo unspecified)	none
CCOC(=O)c1c(C)[nH]c(C)c1C(=O)COC(=O)CCOc1ccccc1OC	PLK1 kinase inh 65
CC1(c2cc([N+](=O)[O-])cc([N+](=O)[O-])c2)CC(C)(C)N(C(=O)c2ccccc2)c2ccccc21 (stereo unspecified)	none
Cc1ccc(-c2nc(CSCC(=O)N3CCN(c4ccccn4)CC3)c(C)o2)cc1	Cav32 inh -5 (no result: Pyk2 oligo antag)
Cn1c(N2CCN(c3ccccn3)CC2)nc2c1c(=O)n(Cc1ccc(Cl)cc1)c(=O)n2C	Cav32 inh -3.3 (no result: FAK blocker, PLK1 kinase inh, HIV Rev-RRE inh, PLK1 PBD inh)
Cc1ccccc1CNc1ccc(C(CC(N)=O)NC(=O)c2ccccc2)cc1[N+](=O)[O-] (stereo unspecified)	none (no result: FAK blocker, PLK1 kinase inh, Pyk2 oligo antag, HIV Rev-RRE inh, PLK1 PBD inh)
O=C(Nc1ccccc1N1CCN(C(=O)c2ccc(Cl)cc2)CC1)c1cc2ccccc2o1	Cav32 inh -3.11
CCn1cc(/C=N\NC(=O)c2ccc3c(c2)c(C)c(C)n3Cc2ccccc2)c(C)n1	Cav32 inh -6.6
Cc1cc(C(=O)CSc2nnc(C3COc4ccccc4O3)n2C)c(C)n1-c1ccc(F)cc1 (stereo unspecified)	Cav32 inh -7.9
COC(=O)c1ccccc1NC(=O)N1CCN(C/C=C/c2ccccc2)CC1	none
O=c1ccn(-c2cccc(C(F)(F)F)c2)nc1-c1ccn(-c2ccccc2F)n1	Cav32 inh -8
Cc1cc2n(n1)C(c1ccccc1)Nc1ccccc1-2 (stereo unspecified)	none
Cc1ccc(S(=O)(=O)NC2=NCN(CCOC(=O)c3ccc([N+](=O)[O-])cc3)CN2)cc1	none
COc1ccc(S(=O)(=O)N2CCC(C(N)=O)(N3CCCCC3)CC2)cc1	none (no result: Pyk2 oligo antag)
Cc1ccccc1NCCNc1ccccc1C	none
Cc1cc(C)c(S(=O)(=O)c2ccccc2)c(Cl)n1	PLK1 kinase inh 64
Cc1ccc(-c2noc(CCC(=O)NCCc3ccccc3Cl)n2)cc1	none
Brc1ccc(OCCOCCN2CCOCC2)cc1	none
